The values that follow come from ChEMBL document CHEMBL3351249, “Potent cholesteryl ester transfer protein inhibitors of reduced lipophilicity: 1,1'-spiro-substituted hexahydrofuroquinoline derivatives” (J Med Chem, 2014).

In data set [1] the test system is Cynomolgus monkey. The data set is described as follows: Effect on electrocardiogram parameters in cynomolgus monkey assessed as changes in QRS-complex up to 100 mg/kg by telemetry. Format: ADME, organism-based, Macaca fascicularis. Details: dose 100 mg/kg; call rule not given here. The following applies: in vivo. The procedure, abridged:
(§1)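 Acute telemetry study in conscious cynomolgus monkeys at doses up to 100 mg/kg. Blood pressure, left ventricular pressure, contractility, heart rate and ECG (PR, QRS, QT) recorded. Exposure followed as Cmax and MRT.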

The nature of data set [2]: Drug concentration in plasma of hemizygous human CETP transgenic mouse at 3 mg/kg, po dosed for 5 consecutive days measured on day 21 after cessation of drug treatment. Format: ADME, organism-based. Details: dose 3 mg/kg, route oral. The procedure, abridged: (§2)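 Male hCETP transgenic mice given oral doses for 5 days in 0.5% hydroxyethylcellulose. Tissues and plasma collected at day 3 and day 21 after the last dose. Fat diluted 6:1 with acetonitrile and homogenized. Analysis by LC/MS/MS on a C18 column with QCs at 4.0−1000 nM, accepted within 30% of target.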

The test system of data set [3] is Mus musculus. The data set is described as follows: Increase in HDL-cholesterol in human CETP/human ApoB-100 transgenic mouse at 10 mg/kg, po dosed for 14 consecutive days. Format: functional. The essentials: (§3)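 Male hemizygous hCETP or hCETP/hApoB100 transgenic mice, 26−30 weeks, chow-fed. Compound suspended in 0.5% aqueous hydroxyethylcellulose, oral gavage each morning for 5 or 14 days. EDTA blood taken 7 h post-dose (fed for 5-day, after 4 h fast for 14-day) from vena facialis under isoflurane. HDL/LDL cholesterol measured on Cobas Integra 400 Plus. Mean ± SEM, one-way ANOVA with Bonferroni.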

Data set [4] can be described thus: Drug concentration in muscle of hemizygous human CETP transgenic mouse at 3 mg/kg, po dosed for 5 consecutive days measured on day 21 after cessation of drug treatment. Format: ADME, organism-based, Muscle tissue. Details: dose 3 mg/kg, route oral. The following applies: read-out: Drug uptake. The essentials:
as §2

The nature of data set [5]: Drug concentration in testes of hemizygous human CETP transgenic mouse at 3 mg/kg, po dosed for 5 consecutive days measured on day 21 after cessation of drug treatment. Format: ADME, organism-based, Testis. Details: dose 3 mg/kg, route oral. The following applies: male, read-out: Drug uptake. The essentials: as §2
The test system of data set [6] is Mus musculus. Briefly: Inhibition of plasma CETP activity in hemizygous human CETP transgenic mouse dosed for 5 or 14 consecutive days via oral gavage. Format: functional, organism-based.
Another data set has as its system NCI-H295R. Briefly: Effect on aldosterone secretion in human NCI-H295R cells up to 10 uM. Format: ADME, cell-based.
Data set [7] relates to Cynomolgus monkey. The data set is described as follows: Effect on left ventricular pressure in cynomolgus monkey up to 100 mg/kg by telemetry. Format: ADME, organism-based, Macaca fascicularis, Heart left ventricle. As to conditions: in vivo. Details: dose 100 mg/kg. The essentials: as §1
Data set [8] in a line: Clearance in C57BL/6J mouse at 1 umol/kg, iv. Format: ADME, organism-based. The following applies: in vivo.
Data set [9] deals with Plasma. The data set is described as follows: Plasma concentration in hemizygous human CETP transgenic mouse at 1 mg/kg, po dosed for 5 consecutive days measured on day 5 and day 7 post dose. Format: ADME, organism-based. Details: dose 1 mg/kg, route oral. As to conditions: in vivo.
The test system of data set [10] is Mus musculus. Briefly: Increase in HDL-cholesterol in hemizygous human CETP transgenic mouse dosed for 14 consecutive days via oral gavage. Format: functional, organism-based. The procedure, abridged: as §3
For data set [11], the system named is Plasma. The data set is described as follows: Drug concentration in plasma of hemizygous human CETP transgenic mouse at 3 mg/kg, po dosed for 5 consecutive days measured on day 3 after cessation of drug treatment. The following applies: in vivo. Format: ADME, organism-based. Details: dose 3 mg/kg, route oral. The essentials:
as §2

Data set [12] has as its system Mus musculus. The data set is described as follows: Increase in HDL-cholesterol in hemizygous human CETP transgenic mouse at 1 mg/kg, po dosed for 5 consecutive days. Format: functional. The procedure, abridged:
as §3

For data set [13], the system named is Cynomolgus monkey. The data set is described as follows: Effect on blood pressure in cynomolgus monkey up to 100 mg/kg by telemetry. Format: ADME, organism-based, Macaca fascicularis. Details: dose 100 mg/kg. The following applies: in vivo. The essentials:
as §1

A short description of data set [14]: Volume of distribution at steady state in C57BL/6J mouse at 1 umol/kg, iv. Format: ADME, organism-based. The following applies: in vivo, read-out: Vdss.

In general, clearance refers to a measure of how efficiently the substance is removed, as volume per time. As to `CC(C)c1nc2c(c3c1[C@@H](c1ccc(C(F)(F)F)cc1)OC31CCOCC1)[C@@H](O)CC(C)(C)C2`, the Activity entry in the data set on Cynomolgus monkey [1] was “Non-toxic”; with Mus musculus [3], 37.2%; with NCI-H295R, “Non-toxic”; in the data set with Cynomolgus monkey [7] it was “Non-toxic”; in the data set on Mus musculus [10], “Dose-dependent effect”; with Mus musculus [12], 55.6%. For the same molecule, in the data set on Cynomolgus monkey [13], the Activity entry was “Non-toxic”. The concentration at 21 days after cessation of treatment in data set [2], in data set [4] and in data set [5] was below 30 nM throughout. Besides, in the data set on Mus musculus [6], the inhibition result is “Dose-dependent effect”. The clearance in [8] was 16 mL/min/kg. The concentration in the data set with Plasma [9] came out at 96 nM. In addition, the Drug uptake result with Plasma [11] is “Active”. In data set [14], the Vd came to 5.9 L/kg.
